Measurements from ChEMBL document CHEMBL1138355, “Amine-guanidine switch: a promising approach to improve DNA binding and antiproliferative activities” (J Med Chem, 2007).
The source made the active and inactive calls. The rule behind the calls is not given here.

Legend:
[1] = system: DNA; test: Binding affinity to calf […] DNA assessed as thermal stability in cacodylate buffer at 12 uM; type: nucleic-acid assay
[2] = system: DNA; test: Binding affinity to calf thymus DNA assessed as thermal stability in BPE buffer at 2 uM; type: nucleic-acid assay; conditions: Bos taurus
[3] = system: DNA; test: Binding affinity to calf […] DNA assessed as thermal stability in cacodylate buffer containing 0.1 M NaCl at 12 uM; type: nucleic-acid assay
[4] = system: SK-BR-3; test: Antiproliferative activity against human SKBR3 cells after 72 hrs; type: functional, cell-based; conditions: SK-BR-3, 72 h
Summary of the method: (§1)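 Cells grown in DMEM with 10% calf serum and 1 mM pyruvate, seeded at 5000 cells/well, left 24 h, then given increasing concentrations from DMSO stock in triplicate (DMSO-only controls) for 72 h. CellTiter 96 aqueous one-solution reagent added for 3 h at 37 °C, A540 read. IC50 taken as the concentration halving cell number versus controls, from triplicate means.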

[5] = molecular target: T1, Caspase-7 (Homo sapiens) (UniProt P55210); test: Increase in caspase 7 activation in human SKBR3 cells at 20 uM after 24 hrs; type: cell-based; conditions: SK-BR-3
T1 sequence (whole entry): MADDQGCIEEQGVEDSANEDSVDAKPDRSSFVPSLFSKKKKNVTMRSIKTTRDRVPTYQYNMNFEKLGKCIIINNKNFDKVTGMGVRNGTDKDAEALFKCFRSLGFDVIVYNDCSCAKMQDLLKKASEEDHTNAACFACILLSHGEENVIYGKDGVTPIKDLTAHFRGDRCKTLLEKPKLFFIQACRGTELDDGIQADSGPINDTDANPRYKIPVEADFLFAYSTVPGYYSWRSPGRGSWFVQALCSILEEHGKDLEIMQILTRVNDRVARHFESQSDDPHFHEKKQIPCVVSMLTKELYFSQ
Summary of the method: (§2)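 SKBR3 cells seeded at 10^4 per well and exposed to compounds at 20 µM for 24 h. Controls run with and without 0.2% DMSO. Caspase-3/7 activity measured in homogeneous lysates with Caspase-Glo 3/7 reagent as luciferase luminescence.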

[6] = molecular target: T2, Caspase-3 (Homo sapiens) (UniProt P42574); test: Increase in caspase 3 activation in human SKBR3 cells at 20 uM after 24 hrs; type: cell-based; conditions: SK-BR-3; summary of the method: as §2
T2 sequence (whole entry): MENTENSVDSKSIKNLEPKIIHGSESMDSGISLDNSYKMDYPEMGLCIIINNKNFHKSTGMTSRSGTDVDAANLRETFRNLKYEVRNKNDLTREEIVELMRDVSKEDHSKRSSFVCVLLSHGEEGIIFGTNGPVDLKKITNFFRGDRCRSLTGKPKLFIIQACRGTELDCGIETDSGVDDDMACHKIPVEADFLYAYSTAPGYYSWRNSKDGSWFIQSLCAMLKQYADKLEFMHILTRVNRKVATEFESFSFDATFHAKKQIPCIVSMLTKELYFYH

[7] = system: T47D; test: Antiproliferative activity against human T47D cells after 72 hrs; type: functional, cell-based; summary of the method: as §1
[8] = system: BT-474; test: Antiproliferative activity against human BT474 cells after 72 hrs; type: functional, cell-based; conditions: BT-474, 72 h
[9] = system: LNCaP; test: Antiproliferative activity against human LnCAP cells after 72 hrs; type: functional, cell-based
[10] = system: HT-29; test: Antiproliferative activity against human HT29 cells after 72 hrs; type: functional, cell-based; conditions: HT-29, 72 h; summary of the method: as §1
[11] = system: PC-3; test: Antiproliferative activity against human PC3 cells after 72 hrs; type: functional, cell-based; conditions: PC-3, 72 h
[12] = system: BT-474; test: Antitumor activity against human BT474 cells xenografted gamma C null NOG/SCID mouse assessed as reduction in tumor volume at 20 mg/kg, ip after 44 days; type: functional; design: scale not given: the % may be the effect or the level left; conditions: route intraperitoneal
Summary of the method: (§3)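 5 × 10^6 BT474 cells in Matrigel injected subcutaneously into the mammary gland of NOG/SCID mice. Once xenografts were established (10–15 days), mice got intraperitoneal doses in 0.9% NaCl every 3 days; controls got vehicle on the same schedule. Tumours measured by caliper, volume = 0.52(length × width²), five mice per group, percent volume change at day 44.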

[13] = system: BT-474; test: Antitumor activity against human BT474 cells xenografted in gamma C null NOG/SCID mouse assessed as reduction in tumor volume at 60 mg/kg, ip after 44 days; type: functional; design: scale not given: the % may be the effect or the level left; conditions: route intraperitoneal; summary of the method: as §3

SMILES	ΔTm [1]	ΔTm [2]	ΔTm [3]	IC50 [4]	Activity [5]	Activity [6]	IC50 [7]	IC50 [8]	Tm [2]	IC50 [9]	IC50 [10]	IC50 [11]	Activity [12]	Activity [13]
CN1CCN(c2ccc3[nH]c(-c4ccc5[nH]c(-c6ccc(O)cc6)nc5c4)nc3c2)CC1	25.1 °C	9 °C	12 °C	–	–	–	–	–	–	–	–	–	–	–
NCc1cccs1	0 °C	0.1 °C	0 °C	> 40 µM	–	–	–	–	–	–	–	–	–	–
NCc1c2ccccc2cc2ccccc12	9 °C	3 °C	1 °C	25.5 µM	inactive	inactive	–	–	–	–	–	–	–	–
N=C(N)NCCCNCCCCNCCCNCc1ccc2ccc3cccc4ccc1c2c34	39.1 °C	–	16 °C	25.3 µM	inactive	inactive	8 µM	34.6 µM	> 100 °C	–	–	–	–	–
NCc1ccccc1 [BENZYLAMINE]	0.1 °C	0 °C	0 °C	> 40 µM	inactive	inactive	–	–	–	–	–	–	–	–
N=C(N)NCc1ccccc1	0.1 °C	0.1 °C	0 °C	> 40 µM	inactive	inactive	83.2 µM	47.9 µM	–	43.7 µM	> 100 µM	> 100 µM	–	–
N=C(N)NCc1ccc2c(c1)Cc1ccccc1-2	1 °C	0 °C	0 °C	15.7 µM	–	–	6.9 µM	19.1 µM	–	27.5 µM	32.4 µM	24 µM	–	–
NCCCCNCc1ccc2ccc3cccc4ccc1c2c34	32.1 °C	20.2 °C	10 °C	4.2 µM	–	–	–	–	–	–	–	–	–	–
N=C(N)NCc1c2ccccc2cc2ccccc12	15 °C	6.1 °C	4 °C	1.9 µM	Active	Active	29.5 µM	19.1 µM	–	3.5 µM	> 100 µM	10 µM	–	–
NCc1ccc2ccc3cccc4ccc1c2c34	15 °C	5 °C	3 °C	12 µM	–	–	–	–	–	–	–	–	–	–
N=C(N)NCCCCNCc1c2ccccc2cc2ccccc12	28.1 °C	15.1 °C	9 °C	2.3 µM	–	–	30.9 µM	14.5 µM	–	28.2 µM	79.4 µM	13.8 µM	–	–
CCBr	21 °C	8.1 °C	5 °C	–	–	–	–	–	–	–	–	–	–	–
N=C(N)NCc1ccc2ccc3cccc4ccc1c2c34	19 °C	8.1 °C	6 °C	11 µM	–	–	43.7 µM	33.9 µM	–	93.3 µM	39.8 µM	43.7 µM	–	–
NCc1ccc2c(c1)Cc1ccccc1-2	0.1 °C	1 °C	0 °C	> 40 µM	inactive	inactive	–	–	–	–	–	–	–	–
NCCCCNCc1c2ccccc2cc2ccccc12	26 °C	13.1 °C	8 °C	3.3 µM	–	–	–	–	–	–	–	–	–	–
N=C(N)NCCCCNCc1ccc2ccc3cccc4ccc1c2c34	34.2 °C	–	12 °C	1.9 µM	Active	Active	2.2 µM	16.2 µM	> 100 °C	9.3 µM	30.9 µM	7.9 µM	32%	73%
N=C(N)NCc1cccs1	0 °C	0.1 °C	0 °C	> 40 µM	–	–	85.1 µM	95.5 µM	–	64.6 µM	> 100 µM	> 100 µM	–	–
N=C(N)NCCCCCCNCc1ccc2ccc3cccc4ccc1c2c34	34.1 °C	–	12 °C	4.8 µM	–	–	2.2 µM	29.2 µM	> 100 °C	–	–	–	–	–
